Screening data deposited in PubChem BioAssay by several laboratories.
Shown are actives, neighbours in structure and some others; about 1% of the full set was active somewhere.
NALP1 yeast inh: inhibitors of NALP1 inflammasome in yeast | S. cerevisiae NALP1/ASC/caspase-1 growth, X-gal OD620, 72 h | inhibition, % at 10 µM | actives 0.61% (n = 280,000); in the data active = inhibition mostly above about 24%, no sharp cut-off; inactive = mostly below about 32%
A1 inh: inhibitors of the anti-apoptotic protein A1, read as caspase activation; MEF A1-2A-BIM cells, Caspase-Glo 3/7 luminescence, 3 h; percent of clofoctol response, vehicle zero; caspase activation, % (concentration not given with the values); actives 0.066% (n = 330,000);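 active = over half of replicate activation scores above 10%, or exactly half above 10 with the replicate mean above 10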
T cell modulator: modulates CD8 T cell binding to vesicles. 2C CD8+ T cell-vesicle binding, flow cytometry; stronger effect = lower value. response (vesicle binding), % at 7 µM. actives 0.068% (n = 330,000). AID 2052;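 active = response, share of CD8 T cells binding vesicles, and their 90th percentile fluorescence all below set limits, cut at about 80% in these data, passing the limit was not always enough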;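 note: values below 100% mean blocked vesicle binding to the CD8+ T cells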
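Assay system – 2C mouse CD8+ T cells · Also added – QL9-loaded Drosophila micro-vesicles · Timing – Cell–vesicle co-incubation 1.5 h at 37 °C, staining 20 min on ice · Signal – flow cytometry of vesicle-bound cells · Measure – percent CD8+ FL2 mean versus row control · Controls – Peptide-free naked vesicles (low) and QL9 vesicles with 0.7% DMSO vehicle (high)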
NALP3 yeast inh: blocks the NALP3 inflammasome reconstituted in yeast; Yeast reconstituted NLRP3/ASC/caspase-1, beta-gal luminescence, 24 h; inhibition, % at 10 µM; actives 0.39% (n = 330,000); AID 2825;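 active = inhibition of 50% or more; inactive = inhibition below 50%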;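 note: plate controls were induced DMSO wells for no effect and uninduced yeast grown without galactose for full effect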
* hit, by the source's call; nt = not tested or not shown; ! = not active in a repeat.

SMILES	NALP1 yeast inh	A1 inh	T cell modulator	NALP3 yeast inh
Cc1ccc(C2(C(F)(F)F)N=C3Sc4cc(C)ccc4N3C(=O)N2)cc1 (stereo not given)	36*	-1	168	15
NS(=O)(=O)c1ccc(NC(=S)NC(=O)c2ccco2)cc1	41*!	0	146	11
CC[n+]1c(/C=C/Nc2ccccc2)sc2ccccc21	7	0	238	-1
CCN1/C(=C/C=C/C=C/C=C/c2sc3ccccc3[n+]2CC)Sc2ccccc21	39*	0	139	25
CN(C)S(=O)(=O)c1ccc(NC(=O)CN2CCOCC2)cc1	nt	-1	104	3
OCC1(Cc2ccc(Cl)cc2)CCN(Cc2ccccc2F)CC1	2	0	284	10
O=c1c2ccccc2sn1-c1cc(S(=O)(=O)N2CCOCC2)ccc1N1CCOCC1	30*	-2	294	13
CCN=c1sc(C(=O)NCCc2ccccc2)cc(=O)n1CC	16*	2	185	23
O=C(O)c1ccc(NS(=O)(=O)c2ccc(N3C(=O)CCC3=O)cc2)cc1	13	0	790	30
CN1C(=O)N(CC(=O)Nc2nccs2)C(=O)C12CCCCC2	nt	0	499	18
CCn1c(COc2ccccc2C)nnc1SCC(=O)OC	22*	1	303	-25
O=C(NCCS(=O)(=O)N1CCN(c2cccc(Cl)c2)CC1)C1CCCC1	nt	-1	283	41
O=C(Nc1c[nH]c(=O)[nH]c1=O)c1cc([N+](=O)[O-])cc([N+](=O)[O-])c1	3	2	265	23
CCN(CC)CCCN(Cc1cc2ccc(C)c(C)c2[nH]c1=O)C(=O)NC1CCCCC1	23*	-1	287	13
COc1ccc(CNC(=O)CN2CCN(C(c3ccccc3)c3ccccc3)CC2)cc1	37*	0	380	16
COc1ccccc1C(=O)NCCC(=O)NCC(c1ccc(F)cc1)N1CCOCC1 (stereo not given)	nt	-1	382	8
CC1CC(C)CN(C(=O)CSc2nnc(-c3ccc(Cl)cc3)o2)C1 (stereo not given)	35*	1	243	24
O=C(c1nc2n(n1)C(c1ccc(Cl)cc1)C=C(c1ccccc1)N2)N1CCOCC1 (stereo not given)	31*	1	844	-23
COc1cccc(NC(=O)Cn2nnc(C(=O)Nc3cc(Cl)ccc3OC)c2N)c1	34	0	282	7
Cc1cc(C)n(C(=O)c2sc3cc(F)ccc3c2Cl)n1	31	1	0.0*	1
COc1ccc(CN2CCN(CC(O)Cn3c4ccccc4c4ccccc43)CC2)cc1 (stereo not given)	62*	0	430	38
COc1cc(CN2CCc3ccccc3C2)cc([N+](=O)[O-])c1O	10	1	650	-23
O=C(OCc1ccc([N+](=O)[O-])cc1)c1cnc(Cl)c(Cl)c1	6	0	407	10
CC(OC(=O)CNC(=O)C12CC3CC(CC(C3)C1)C2)C(=O)Nc1ncc(Cl)cc1Cl (stereo not given)	40*	-1	214	-6
O=C(Cc1ccc(Br)cc1)Nc1ccc2[nH]ncc2c1	17	1	326	8
SMILES	NALP1 yeast inh	A1 inh	T cell modulator	NALP3 yeast inh
Cc1nc(-c2ccc3c(c2)OCCCO3)cs1	42*	-5	610	17
Cc1ccc(O)c(NC(=O)c2cc([N+](=O)[O-])ccc2Cl)c1	3	0	384	21
CCCCCCCCCCOC(=O)Cn1c(COc2ccccc2OC)[n+](C)c2ccccc21	37*	-1	113	25
COc1ccc(CNC(=O)COC(=O)/C=C/c2cccc(Cl)c2)cc1	nt	-1	362	-18
COc1cccc(NC(=O)N2CCc3ccccc3C2)c1	14	-8	428	17
O=C(/C=C\Nc1ccccc1Br)c1ccc2c(c1)OCO2	7	-7	428	30
O=C(NCCc1ccccc1)c1ccc([N+](=O)[O-])cc1	6	-5	341	24
CCOc1cc(CNCC(C)C)cc(Cl)c1OCc1ccccc1	36*	0	224	31
Cc1ccc(-c2cc(N)n(-c3ccc(F)cc3)n2)cc1	29*	-3	414	27
CCC/C(O)=C1\C(=O)CCCC1=NCCc1c(C)[nH]c2ccc(OC)cc12	19*	1	240	2
CCCC(=O)c1cc2c(cc1NC(=O)c1cccs1)OCCO2	27*	-1	445	-15
